Experiments:
[1] = tested on: VSV-G protein pseudotyped particles; assay type: cell-based, vesicular stomatitis virus
[2] = tested on: SARS-CoV-2 S pseudotyped particles; assay type: cell-based
[3] = tested on: SARS-CoV-1 S pseudotyped particles; assay type: cell-based
HeLa-hACE2 = details: HeLa-hACE2, conditions of the antiviral assay, 16 h
SARS-CoV-2 USA-WA1/2020 = assay type: cell-based
[4] = tested on: SARS-CoV-2 BetaCoV/Germany/BavPat1/2020; assay type: cell-based
SARS-CoV-2 dsRNA = assay type: cell-based
ACE2 = ACE2 immunoblot analysis in Vero E6; assay type: cell-based, monkey; details: Vero E6, after 24 h
[5] = tested on: SARS-CoV-2 BetaCoV/Germany/BavPat1/2020; assay type: cell-based; remark: listed apart in the source
Vero CCL81 cells = details: 1 μM, 18 h
[6] = tested on: ocular angiogenic disease models; details: 0.25 mg/kg; cited from earlier work
[7] = tested on: SARS-CoV-2 negative-stranded viral RNA; assay: In vitro transcribed viral RNA replication assay, negative-stranded RNA RT-qPCR; assay type: cell-based
[8] = tested on: human pneumocyte-like cells; assay: Pneumocyte-like cell MTT viability assay; assay type: cell-based; details: 10 μM, 48 h, uninfected
How it was run: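 Human pneumocyte-like cells derived from H9 embryonic stem cells, used on day nine of differentiation. An uninfected duplicate set received the same drug concentrations as the antiviral set. After 48 h at 37 °C, viability was read by MTT assay. Viability was expressed as a percentage of the DMSO control, in triplicate.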

[9] = tested on: SARS-CoV-2 BetaCoV/Germany/BavPat1/2020; assay: Time-of-addition assay in Vero CCL81, plaque assay; assay type: cell-based
Vero E6 = details: Vero E6, conditions of the antiviral assay, 16 h
[10] = tested on: SARS-CoV-2 nucleoprotein and spike protein; assay type: cell-based
[11] = tested on: SARS-CoV-2 BetaCoV/Germany/BavPat1/2020; assay type: cell-based; details: effect only at 10 μM, less potent than Apra S4
SARS-CoV-2 = details: COVID-19 patients; cited from earlier work

Cc1cccc(/C=N/Nc2cc(N3CCOCC3)nc(OCCc3ccccn3)n2)c1 [Apilimod, apilimod, reference compound]
VSV-G-mediated entry [1]: None of the compounds impacted
viral entry of SARS-CoV-2 S pseudotyped particles (luciferase) [2]: inhibited viral entry
cytotoxic effect (WST-8) (Vero E6 cells): No cytotoxic effect was observed
viral entry of SARS-CoV-1 S pseudotyped particles (luciferase) [3]: inhibited viral entry

CC[C@H](C)[C@H]1C(=O)N2CCC[C@H]2C(=O)O[C@H](C(C)(C)C)C[C@@H](C)C[C@H](O)[C@H](C)C2=N[C@@H](CCC(=O)N[C@@H](Cc3ccc(OC)cc3)C(=O)N(C)[C@@H](C)C(=O)N1C)CS2 [Apra S4, apratoxin S4]
cytotoxicity (HeLa-hACE2): Cytotoxicity was not observed
viral replication in human pneumocyte-like cells (SARS-CoV-2 USA-WA1/2020): significantly decreased viral replication
VSV-G-mediated entry [1]: None of the compounds impacted
SARS-CoV-2 multicycle growth [4]: strongly reduced
virus titers ([4]; […], below limit of detection): < 100 PFU/mL
dsRNA intermediates in infected cells (SARS-CoV-2 dsRNA): strongly reduced
concentration giving decreased ACE2 protein levels (ACE2): ≥ 1 µM
reduction in infectious virus titers in the supernatant [5]: more than 100 fold
cytotoxic effects (CellTiter-Glo) (Vero CCL81 cells): not due to cytotoxic effects
efficacy in ocular angiogenic disease models in vivo [6]: exquisite efficacy
toxicity in ocular angiogenic disease models in vivo [6]: without toxicity or histological abnormalities
negative-strand viral RNA [7]: reduced the negative-strand RNA
viral entry of SARS-CoV-2 S pseudotyped particles (luciferase) [2]: slightly enhanced infection
cytotoxicity in pneumocyte-like cells [8]: No cytotoxicity
antiviral activity by time of addition [9]: did not lose its antiviral activity even if added 2 h after infection
cytotoxicity (Vero E6): Cytotoxicity was not observed
cytotoxic effect (WST-8) (Vero E6 cells): No cytotoxic effect was observed
nucleoprotein signal intensity in infected cells [10]: increased
number of infected cells (N or S positive) [10]: significantly reduced number of infected cells
spike protein staining intensity in infected cells [10]: significantly reduced
viral protein expression at the cell surface (nucleoprotein and spike) [10]: inhibitory effect of Apra S4 was even more pronounced
viral entry of SARS-CoV-1 S pseudotyped particles (luciferase) [3]: slightly enhanced infection

CC1(C)C(N(O)C(=O)Nc2ccc(Cl)cc2)N(c2ccc(Cl)cc2)C(=O)N1CC(=O)N/N=C/C=C/c1ccc([N+](=O)[O-])o1 (stereo not drawn) [Eeyarestatin I, eeyarestatin I]
SARS-CoV-2 growth [11]: inhibited SARS-CoV-2 in a dose-dependent manner

CC(C)C(=O)OC[C@H]1O[C@@H](n2ccc(NO)nc2=O)[C@H](O)[C@@H]1O [molnupiravir]
reduction of the rate of hospitalizations and death (SARS-CoV-2): 30%

CCC(CC)COC(=O)[C@H](C)N[P@](=O)(OC[C@H]1O[C@@](C#N)(c2ccc3c(N)ncnn23)[C@H](O)[C@@H]1O)Oc1ccccc1 [remdesivir, reference compound]
SARS-CoV-2 multicycle growth [4]: less potent
cytotoxicity in pneumocyte-like cells [8]: No cytotoxicity

Reference: publication PMC9260726 (ACS Infectious Diseases, 2022)
